Bioassay records from PubChem.
MrgX1 ag – agonists of human MrgX1 receptor, primary screen, HEK293 cells, Fluo-4 calcium flux. Mas-related G-protein coupled receptor member X1 (Homo sapiens), Q96LB2. Fluo-4 calcium fluorescence, agonist mode; stronger effect = higher value. B-score at 10 µM. 310,000 compounds, 0.44% hits. AID 588627, 2011;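 active = calcium response B-score plate-corrected fluorescence ratio at least 3 library SD, with starting fluorescence B-score inside 5 SD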
Target sequence (Q96LB2 whole entry, looked up): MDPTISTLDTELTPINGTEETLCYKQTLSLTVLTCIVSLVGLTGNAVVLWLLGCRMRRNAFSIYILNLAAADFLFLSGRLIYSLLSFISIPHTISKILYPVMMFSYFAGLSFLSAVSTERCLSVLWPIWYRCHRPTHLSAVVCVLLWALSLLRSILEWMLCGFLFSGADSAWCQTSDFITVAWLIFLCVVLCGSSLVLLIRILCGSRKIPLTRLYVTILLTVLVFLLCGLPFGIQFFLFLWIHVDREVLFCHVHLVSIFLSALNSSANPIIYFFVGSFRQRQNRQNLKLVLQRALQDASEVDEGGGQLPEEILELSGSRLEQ
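Assay system: MrgX1-expressing HEK293 cells / Amount: fifteen thousand cells per well / Doses: test compound in the initial addition of three / Timing: cells plated overnight, dye loaded 0.5 h 37 °C, 0.5 h room temperature / Technique: kinetic calcium dye fluorescence, Fluo-4 NW / Control set: positive and negative controls per plate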
MrgX1 PAM – positive allosteric modulators of MrgX1, primary screen, HEK293 cells, Fluo-4 calcium flux. Mas-related G-protein coupled receptor member X1 (Homo sapiens), Q96LB2. FDSS; stronger effect = higher value. B-score at 10 µM. 310,000 compounds, 0.63% hits;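 active = plate-corrected calcium response at least 3 library SD above typical, normal starting fluorescence, not activating the receptor alone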;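 also: compound read alongside a low EC10 to EC30 dose of BAM8-22 agonist; peak minus trough fluorescence over baseline measured at the second addition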
RGS4 inh – RGS4 inhibitors, primary screen, cell-based, HEK293 M3R inducible RGS4, calcium flux | B-score at 10 µM | Regulator of G-protein signaling 4 (Homo sapiens), P49798 | Fluo-4 calcium flux; stronger effect = higher value; triggered by carbachol at its EC20 | 310,000 compounds, 0.45% hits;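 active = B-score, a plate-corrected calcium signal, over three deviations above library mean, with baseline fluorescence within five deviations of library mean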;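 also: RGS4 expression induced by doxycycline in cells with stable M3 receptor; B-score is computed from the integrated fluorescence ratio over baseline after carbachol; higher B-score means a larger calcium signal and so more RGS4 inhibition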
Target sequence (P49798 whole entry, looked up): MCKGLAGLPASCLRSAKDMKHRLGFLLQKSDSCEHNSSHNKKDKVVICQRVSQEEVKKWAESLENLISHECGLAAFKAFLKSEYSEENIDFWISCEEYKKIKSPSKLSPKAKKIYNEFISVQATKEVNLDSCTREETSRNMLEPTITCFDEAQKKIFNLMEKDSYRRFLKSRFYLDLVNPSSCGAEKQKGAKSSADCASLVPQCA
RGS4 act – RGS4 potentiators or activators, primary screen, cell-based, HEK293 M3R inducible RGS4, calcium flux. carbachol calcium flux Fluo4; stronger effect = lower value. B-score at 10 µM. 310,000 compounds, 0.92% hits. AID 463111, 2010;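 active = B-score of the integrated calcium signal more than 4 SD below the library mean, with starting fluorescence not abnormally high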;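 also: negative B-score means reduced calcium response which marks RGS4 activation or potentiation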
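Test system: HEK293 cells with stable M3R and inducible RGS4; also added: carbachol at ECmax as muscarinic agonist stimulus; schedule: dye loading 30 min 37 °C, buffer rest 30 min RT; technique: kinetic calcium fluorescence imaging with Fluo4-AM dye, 2 µM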
MrgX1 antag – antagonists of human MrgX1 receptor, primary screen, HEK293 cells, Fluo-4 calcium flux. B-score at 10 µM. BAM8-22 antagonism; stronger effect = lower value. Mas-related G-protein coupled receptor member X1 (Homo sapiens), Q96LB2. 310,000 compounds, 1.3% hits;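 active = calcium-response B-score plate-corrected more than 3 library SD below zero, starting fluorescence within 5 deviations, no agonist response on first addition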;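 also: peak minus trough fluorescence over baseline after final BAM8-22 challenge near maximal dose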
An asterisk follows results filed as active; i = inactive; . = not tested or not shown. A selection: hits, their analogues and other compounds. The true share with any hit is near 3.5%.

SMILES	MrgX1 ag	MrgX1 PAM	RGS4 inh	RGS4 act	MrgX1 antag
Clc1ccccc1C1CC(c2ccccc2)=Nc2ccccc2N1 (centres undefined)	i	i	i	-7.4*	i
CNC(=S)N1N=C(c2ccc(Br)cc2)CC1c1ccc(Br)cc1 (centres undefined)	i	i	i	i	i
CN1CCCC(CN2c3ccccc3Sc3ccccc32)C1 (centres undefined)	i	i	i	i	i
O=[N+]([O-])c1cc(Br)c(Nc2ccccc2)c([N+](=O)[O-])c1	i	6.6*	i	i	i
COc1cc(/C=C2/SC(=S)NC2=O)ccc1OS(=O)(=O)c1ccc(C)cc1	i	i	i	i	-4.7*
O=C(NN1C(=O)C2C(c3ccccc3)C=CC(c3ccccc3)C2C1=O)c1ccncc1 (centres undefined)	28*	i	i	i	i
COc1ccc(/C=C(\NC(=O)c2cccs2)C(=O)Nc2cccc3ccccc23)cc1OC	28*	i	i	i	i
O=C(/C=C/c1ccccc1Br)c1ccc2c(c1)OCO2	i	i	i	-11*	i
COCCC(=O)N1CCC(n2nccc2NC(=O)CCc2ccccc2)CC1	i	i	i	i	i
C[n+]1ccc(/C=C/c2c[nH]c3ccc(F)cc23)cc1	i	i	i	-7.8*	i
CCCN(CCC)C1=N/C(=C\c2ccco2)C(=O)N1c1ccccc1	i	6.9*	i	i	i
CCC1=NN2C(=N)/C(=C\c3cccn3-c3cccc(Cl)c3)C(=O)N=C2S1	i	11*	i	i	i
COC(=O)C1CC(c2c(OC)cc(OC)cc2OC)=NO1 (centres undefined)	i	i	i	i	i
CCn1nc2cc(C(=O)NCCc3cccs3)ccc2c1OC	i	i	i	i	i
COc1ccc(CCNC(=O)C(=O)NCC2CCCN2S(=O)(=O)c2ccccc2)cc1OC (centres undefined)	i	i	i	-9.4*	i
O=C(O)/C=C/C(=O)NCc1ccccc1	i	i	i	i	i
COc1ccc(CC(=O)n2[nH]c(=O)cc(C)c2=O)cc1OC	i	i	i	i	i
COc1cc(F)c(C(=O)NC(C)(C)CO)cc1OC	i	i	i	i	i
CCOc1cc(CNCc2ccncc2)cc(Cl)c1OC	i	i	i	i	i
S=C(NCCC(c1ccccc1)c1ccccc1)Nc1ccc(Cl)cc1	i	i	i	-7.9*	i
CN(C)CCCN1c2ccccc2Sc2ccc(C(F)(F)F)cc21	i	i	i	-8.3*	i
Cc1ccc(/C=C/C(=O)c2ccc([N+](=O)[O-])o2)cc1	i	i	9.8*	i	i
Cc1oc2cc(Br)c(O)c(Br)c2c1-c1ccccc1	i	15*	i	i	i
CCOC(=O)c1c(NC(=O)CSc2nnc(-c3cccc(C)c3)n2CC)sc(C(C)=O)c1C	i	i	i	-7*	i
O=C(N[C@@H]1C[C@H]2CC[C@@H]1C2)c1ccco1	i	i	i	i	i
SMILES	MrgX1 ag	MrgX1 PAM	RGS4 inh	RGS4 act	MrgX1 antag
Cc1cc(C(=O)CSc2nnc(-c3ccccc3F)o2)c(C)n1Cc1cccs1	i	i	i	i	-6*
COc1ccc([N+](=O)[O-])cc1NC(=O)Cc1noc2ccccc12	i	i	i	i	-9.7*
COc1ccccc1C(=O)NNC(=S)NC(=O)c1sc2ccccc2c1Cl	36*	i	i	-8.7*	i
COc1ccc(/C=C/C(=O)c2ccc(Cl)cc2)c(OC)c1	i	i	i	i	-4.9*
COc1cc(/C=C2\C(=N)N3N=C(S(C)(=O)=O)SC3=NC2=O)ccc1OCCOc1ccc(C)cc1	i	i	i	-7.2*	i
COc1cc(/C=C2/C(=O)ON=C2C)cc(Cl)c1O	40*	i	i	i	i
O=C(N/N=C/c1ccc2c(c1)OCO2)C1CC1	i	i	i	i	-5.4*
COc1ccc(S(=O)(=O)NNc2nc(C)cc(C)n2)cc1[N+](=O)[O-]	i	i	i	i	i
COC(CNC(=O)CN1CCN(Cc2ccccc2F)C1=O)OC	i	i	i	i	i
COc1ccc(-c2c[n+]3c(n2-c2ccccc2)CCCCC3)cc1	i	i	i	-8.3*	i
Cc1c(N=C/C=C/c2ccccc2)c(=O)n(-c2ccccc2)n1C	i	i	i	-8.7*	i
Cc1cc(N2CCCCC2)nc2ccccc12	i	i	i	i	i
S=C(NCc1ccc(Cl)cc1)NCc1ccco1	i	i	i	i	i
O=C(C1=C(O)C(=O)N(c2ncccn2)C1c1cccc(Cl)c1)c1ccco1 (centres undefined)	i	i	i	i	i
CC(C)Cn1c(SCC(=O)N2CCCc3ccccc32)nc2ccccc2c1=O	i	i	i	i	i
CCCNC(=O)c1nc(C)n(-c2cc(Cl)cc(Cl)c2)n1	i	i	i	i	i
O=C(NCCc1c[nH]c2ccccc12)c1ccc(F)cc1F	i	i	i	i	i
COc1ccc2oc(-c3ccc(NC(=O)c4ccc(N5CCOCC5)c([N+](=O)[O-])c4)cc3)nc2c1	i	i	i	i	i
O=C(Nc1ccccc1C(=O)O)c1cccc(S(=O)(=O)Nc2ccc(Br)cc2)c1	i	i	i	i	i
CSc1nc2c(c(=O)[nH]c(=O)n2C)n1Cc1ccccc1Cl	i	i	i	i	i
